Experimental findings from ChEMBL document CHEMBL1150371, “Design and synthesis of benzenesulfonanilides active against methicillin-resistant Staphylococcus aureus and vancomycin-resistant Enterococcus” (Bioorg Med Chem, 2008) are described below.

What all share (format): functional
The test system of one assay is Enterococcus faecium. The assay is described as follows: Antimicrobial activity against vancomycin-resistant Enterococcus faecium FN-1 by microdilution susceptibility test. In short, it runs like this:
(§1)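 Broth microdilution MIC per Japan Society of Chemotherapy standard method. Cultures grown in sensitivity test broth at 37 °C to OD620 0.1, inoculum ≈10^5 CFU/mL. Twofold dilutions from DMSO stock, 500 to 0.2 µg/mL; 20 h, 37 °C, humid. MIC = lowest concentration clearly inhibiting growth by visual inspection; vancomycin standard; media, DMSO and water controls; at least duplicate.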

In assay [1] the test system is Staphylococcus aureus. The assay is described as follows: Antimicrobial activity against methicillin-resistant Staphylococcus aureus OM584 by microdilution method. In short, it runs like this: as §1
(In general: In broth dilution the organism is exposed to a series of concentrations in liquid medium.)

Assay [2] relates to Staphylococcus aureus. Kind of assay: Antimicrobial activity against methicillin-resistant Staphylococcus aureus at […] by disk diffusion method. In a few lines: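 Overnight nutrient-broth culture (35 °C, 12–18 h) of MRSA OM584 spread on Mueller-Hinton agar; 8-mm paper discs given 10 µL of 20 mM compound in DMSO; plates incubated at 37 °C about 20 h; inhibition zones measured and scored: −, ± (0–1 mm), +1 (1–15 mm), +2 (15–20 mm), +3 (>20 mm).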
In general terms: In agar diffusion tests the substance spreads into inoculated agar from a disc or well.

≈ marks a conversion by molar mass, not a printed value. Calls of active or inactive are those of the source.

Turning to `CN[C@H](CC(C)C)C(=O)N[C@H]1C(=O)N[C@@H](CC(N)=O)C(=O)N[C@H]2C(=O)N[C@H]3C(=O)N[C@H](C(=O)N[C@H](C(=O)O)c4cc(O)cc(O)c4-c4cc3ccc4O)[C@H](O)c3ccc(c(Cl)c3)Oc3cc2cc(c3O[C@@H]2O[C@H](CO)[C@@H](O)[C@H](O)[C@H]2O[C@H]2C[C@](C)(N)[C@H](O)[C@H](C)O2)Oc2ccc(cc2Cl)[C@H]1O` [VANCOMYCIN], in the assay on Enterococcus faecium, the MIC (commonly the smallest concentration in the dilution series that meets the test's criterion for growth inhibition) was determined as 125 µg/mL (≈ 86.3 µM). With `COc1ccc(S(=O)(=O)Nc2cc(Cl)cc(Cl)c2)cc1`, the results for the minimal inhibitory concentration (MIC) against Staphylococcus aureus [1] and in the assay with Enterococcus faecium were 250 µg/mL (≈ 753 µM) and 125 µg/mL (≈ 376 µM), respectively. Take `O=S(=O)(Nc1cc(F)cc(F)c1)c1cc(Cl)cc(Cl)c1`: the MIC with Staphylococcus aureus [1] came out at 31.3 µg/mL (≈ 92.6 µM); against Enterococcus faecium, 7.8 µg/mL (≈ 23.1 µM). Consider `COc1ccc(NS(=O)(=O)c2ccc(N)cc2)cc1`, for which, in the assay on Staphylococcus aureus [2], the result was inactive.

In the case of `Nc1ccc(NS(=O)(=O)c2cc(C(F)(F)F)cc(C(F)(F)F)c2)cc1`, the minimal inhibitory concentration (MIC) against Staphylococcus aureus [1] and with Enterococcus faecium was greater than 250 µg/mL throughout.

Turning to `O=[N+]([O-])c1ccc(NS(=O)(=O)c2cc(Cl)cc(Cl)c2)cc1`, the MIC against Staphylococcus aureus [1] was found to be 7.8 µg/mL (≈ 22.5 µM); in the assay with Enterococcus faecium, 15.6 µg/mL (≈ 44.9 µM). In the same order, the values of `O=S(=O)(Nc1cccc(F)c1F)c1cc(C(F)(F)F)cc(C(F)(F)F)c1` are 15.6 µg/mL (≈ 38.5 µM) and 62.5 µg/mL (≈ 154 µM). Take `O=S(=O)(Nc1cc(C(F)(F)F)cc(C(F)(F)F)c1)c1cc(Cl)cc(Cl)c1`: the MIC in the assay with Staphylococcus aureus [1] worked out at 0.5 µg/mL (≈ 1.14 µM); with Enterococcus faecium, 1 µg/mL (≈ 2.28 µM).

For `Nc1ccc(S(=O)(=O)Nc2ccc(I)cc2)cc1`, in the assay on Staphylococcus aureus [2], the outcome was inactive. On to `Cc1ccc(S(=O)(=O)Nc2cc(Cl)cc(Cl)c2)cc1`, for which the MIC amounted to 125 µg/mL (≈ 395 µM) in the assay with Staphylococcus aureus [1] and 62.5 µg/mL (≈ 198 µM) with Enterococcus faecium. `Nc1ccc(S(=O)(=O)Nc2ccc(C(F)(F)F)cc2)cc1`: the result with Staphylococcus aureus [2] was inactive. With `Nc1ccc(S(=O)(=O)Nc2ccc(Cl)cc2)cc1`, the result with Staphylococcus aureus [2] was inactive. On the same count and under the same terms, next, `O=[N+]([O-])c1ccc(S(=O)(=O)Nc2ccccc2)cc1`: “inactive”. As for `O=S(=O)(Nc1cc(Cl)cc(Cl)c1)c1ccc(C(F)(F)F)cc1`, the MIC amounted to 15.6 µg/mL (≈ 42.1 µM) in the assay with Staphylococcus aureus [1] and 7.8 µg/mL (≈ 21.1 µM) against Enterococcus faecium. As to `Cc1ccccc1NS(=O)(=O)c1ccc(N)cc1`, the result with Staphylococcus aureus [2] was inactive. Consider `Nc1ccc(NS(=O)(=O)c2cc(Cl)cc(Cl)c2)cc1`, for which the MIC in the assay with Staphylococcus aureus [1] and against Enterococcus faecium was greater than 250 µg/mL throughout.

Turning to `Cc1ccc(NS(=O)(=O)c2cc(Cl)cc(Cl)c2)cc1`, the results for the minimal inhibitory concentration (MIC) with Staphylococcus aureus [1] and against Enterococcus faecium were greater than 250 µg/mL and 62.5 µg/mL (≈ 198 µM), respectively. In the case of `Cl.O=[N+]([O-])c1ccc(S(=O)(=O)Nc2cc(C(F)(F)F)cc(C(F)(F)F)c2)cc1`, the “inhibition zone (IZ)” value with Staphylococcus aureus [2] is greater than 20 mm. For `CS(=O)(=O)Nc1ccc(S(=O)(=O)Nc2cc(C(F)(F)F)cc(C(F)(F)F)c2)cc1`, the “inhibition zone (IZ)” value in the assay on Staphylococcus aureus [2] was determined as 0 mm. `O=S(=O)(Nc1cc(C(F)(F)F)cc(C(F)(F)F)c1)c1cccc(Cl)c1`: the MIC is 31.3 µg/mL (≈ 77.5 µM) against Staphylococcus aureus [1] and 15.6 µg/mL (≈ 38.6 µM) in the assay with Enterococcus faecium.

In the case of `O=S(=O)(Nc1ccc(C(F)(F)F)cc1)c1cc(C(F)(F)F)cc(C(F)(F)F)c1`, the MIC in the assay on Staphylococcus aureus [1] amounted to 7.8 µg/mL (≈ 17.8 µM); against Enterococcus faecium it was 3.9 µg/mL (≈ 8.92 µM).

For `Cc1ccc(NS(=O)(=O)c2ccc(NS(C)(=O)=O)cc2)cc1`, in the assay on Staphylococcus aureus [2], the result was inactive.

For the compound `Cc1cccc(NS(=O)(=O)c2ccc(NS(C)(=O)=O)cc2)c1`, the outcome with Staphylococcus aureus [2] was inactive. Still for that read-out and setting: under `Cc1ccc(NS(=O)(=O)c2ccc(C(=O)O)cc2)cc1` stands “inactive”. Take `O=S(=O)(Nc1cc(Cl)c(O)c(Cl)c1)c1cc(Cl)cc(Cl)c1`: the MIC in the assay with Staphylococcus aureus [1] and in the assay with Enterococcus faecium was 31.3 µg/mL (≈ 80.9 µM) throughout.

Turning to `COc1ccc(NS(=O)(=O)c2cc(C(F)(F)F)cc(C(F)(F)F)c2)cc1`, the MIC in the assay with Staphylococcus aureus [1] was greater than 250 µg/mL; against Enterococcus faecium, 125 µg/mL (≈ 313 µM). With `CS(=O)(=O)Nc1ccc(S(=O)(=O)Nc2ccc(C(F)(F)F)cc2)cc1`, the result in the assay with Staphylococcus aureus [2] was inactive. Consider `Cc1cc(C)cc(NS(=O)(=O)c2ccc(NS(C)(=O)=O)cc2)c1`, for which the outcome in the assay on Staphylococcus aureus [2] was inactive. For the compound `COc1ccc(NS(=O)(=O)c2ccc([N+](=O)[O-])cc2)cc1`, the outcome in the assay with Staphylococcus aureus [2] was inactive. The same measure, in the same setting: under `O=[N+]([O-])c1ccc(S(=O)(=O)Nc2ccc(C(F)(F)F)cc2)cc1` stands “inactive”.

With `O=S(=O)(Nc1cccc(C(F)(F)F)c1)c1cc(Cl)cc(Cl)c1`, the MIC in the assay on Staphylococcus aureus [1] came to 125 µg/mL (≈ 338 µM); in the assay with Enterococcus faecium, 62.5 µg/mL (≈ 169 µM).

For `Cc1cccc(NS(=O)(=O)c2ccc([N+](=O)[O-])cc2)c1`, the “inhibition zone (IZ)” value in the assay with Staphylococcus aureus [2] is reported as 1 mm. `O=S(=O)(Nc1ccc(Cl)cc1Cl)c1cc(C(F)(F)F)cc(C(F)(F)F)c1`: the MIC against Staphylococcus aureus [1] and against Enterococcus faecium was greater than 250 µg/mL in each case. Turning to `O=S(=O)(Nc1cc(Cl)c(O)c(Cl)c1)c1cc(C(F)(F)F)cc(C(F)(F)F)c1`, the MIC with Staphylococcus aureus [1] amounted to 125 µg/mL (≈ 275 µM); with Enterococcus faecium it was 62.5 µg/mL (≈ 138 µM).

In the case of `O=C(O)c1ccc(S(=O)(=O)Nc2ccc(I)cc2)cc1`, the result in the assay with Staphylococcus aureus [2] was inactive.

As to `O=[N+]([O-])c1ccc(S(=O)(=O)Nc2cc(Cl)cc(Cl)c2)cc1`, the results for the MIC with Staphylococcus aureus [1] and with Enterococcus faecium were greater than 250 µg/mL and 62.5 µg/mL (≈ 180 µM), respectively.
